Laboratory results reported in ChEMBL document CHEMBL1154447, “Synthesis, antimicrobial activity, pharmacophore analysis of some new 2-(substitutedphenyl/benzyl)-5-[(2-benzofuryl)carboxamido]benzoxazoles” (2008).
≈ marks a conversion by molar mass, not a printed value.

Legend:
Format in all cases: functional
Escherichia coli [1] = test: Antibacterial activity against Escherichia coli isolate containing extended spectrum beta lactamase after 24 hrs by twofold serial dilution technique
How it was run: (§1)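 Broth microdilution in Mueller-Hinton broth. Isolates were subcultured overnight on MHA at 37 °C and passaged at least twice. McFarland 0.5 cultures […] were diluted to 10⁵ cfu/ml, giving 10⁴ cfu/ml per well, over two-fold compound dilutions. Plates were incubated at 37 °C in a humid chamber for 24 h. MIC was the lowest concentration completely inhibiting macroscopic growth. Triplicate per run.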

Klebsiella pneumoniae [2] = test: Antibacterial activity against Klebsiella pneumoniae RSHM 574 after 24 hrs by twofold serial dilution technique; how it was run: as §1
Pseudomonas aeruginosa [3] = test: Antibacterial activity against Pseudomonas aeruginosa […] after 24 hrs by twofold serial dilution technique; how it was run: as §1
Pseudomonas aeruginosa [4] = test: Antibacterial activity against gentamicin-resistant Pseudomonas aeruginosa isolate after 24 hrs by twofold serial dilution technique
How it was run: (§2)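 Broth microdilution in Mueller-Hinton broth. Strains were subcultured overnight on MHA at 37 °C and passaged at least twice. McFarland 0.5 cultures […] were diluted to 10⁵ cfu/ml, giving 10⁴ cfu/ml per well, against two-fold dilutions from 1000 to 0.06. Solvent and medium controls were included. Plates were held at 37 °C in a humid chamber for 24 h, in triplicate. MIC is the lowest concentration with no macroscopic growth.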

Bacillus subtilis [5] = test: Antibacterial activity against Bacillus subtilis ATCC 6633 after 24 hrs by twofold serial dilution technique; how it was run: as §2
Escherichia coli [6] = test: Antibacterial activity against Escherichia coli ATCC 25922 after 24 hrs by twofold serial dilution technique; how it was run: as §1
Bacillus subtilis [7] = test: Antibacterial activity against ceftriaxone-resistant Bacillus subtilis isolate after 24 hrs by twofold serial dilution technique; how it was run: as §2
Klebsiella pneumoniae [8] = test: Antibacterial activity against Klebsiella pneumoniae isolate containing extended spectrum beta lactamase after 24 hrs by twofold serial dilution technique; how it was run: as §1
Staphylococcus aureus [9] = test: Antibacterial activity against Staphylococcus aureus ATCC 25923 after 24 hrs by twofold serial dilution technique; how it was run: as §1
Staphylococcus aureus [10] = test: Antibacterial activity against methicillin-resistant Staphylococcus aureus isolate after 24 hrs by twofold serial dilution technique; how it was run: as §2
Candida albicans [11] = test: Antifungal activity against biofilm-positive Candida albicans isolate after 48 hrs by twofold serial dilution technique
How it was run: (§3)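 Yeasts were subcultured on SDA at 35 °C for 24-48 h and passaged twice. Broth microdilution followed CLSI M27-A in RPMI-1640 with L-glutamine, MOPS-buffered to pH 7. Inoculum was McFarland 0.5 (10⁶ cfu/ml) diluted to 10⁴ cfu/ml, giving 10³ cfu/ml per well. Incubated at 35 °C in a humid chamber and read at 48 h as the lowest concentration with no macroscopic growth. Triplicate per run.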

Candida albicans [12] = test: Antifungal activity against Candida albicans ATCC 10231 after 48 hrs by twofold serial dilution technique; conditions: ATCC 10231, 48 h; how it was run: as §3
Pichia kudriavzevii = test: Antifungal activity against Candida krusei ATCC 6258 after 48 hrs by twofold serial dilution technique; conditions: ATCC 6258, 48 h; how it was run: as §3

Compound	MIC (Escherichia coli [1]) [µg/mL]	MIC (Klebsiella pneumoniae [2]) [µg/mL]	MIC (Pseudomonas aeruginosa [3]) [µg/mL]	MIC (Pseudomonas aeruginosa [4]) [µg/mL]	MIC (Bacillus subtilis [5]; ATCC 6633, 24 h) [µg/mL]	MIC (Escherichia coli [6]; ATCC 25922, 24 h) [µg/mL]	MIC (Bacillus subtilis [7]) [µg/mL]	MIC (Klebsiella pneumoniae [8]) [µg/mL]	MIC (Staphylococcus aureus [9]; ATCC 25923, 24 h) [µg/mL]	MIC (Staphylococcus aureus [10]) [µg/mL]	MIC (Candida albicans [11]) [µg/mL]	MIC (Candida albicans [12]) [µg/mL]	MIC (Pichia kudriavzevii) [µg/mL]	MIC (Bacillus subtilis [5]) [µg/mL]	MIC (Escherichia coli [6]) [µg/mL]	MIC (Staphylococcus aureus [9]) [µg/mL]
CO[C@H]1/C=C/O[C@@]2(C)Oc3c(C)c(O)c4c(O)c(c(/C=N/N5CCN(C)CC5)c(O)c4c3C2=O)NC(=O)/C(C)=C\C=C\[C@H](C)[C@H](O)[C@@H](C)[C@@H](O)[C@@H](C)[C@H](OC(C)=O)[C@@H]1C [RIFAMPIN]	3.9 (≈ 4.74 µM)	1.9 (≈ 2.31 µM)	> 500	> 500	0.12 (≈ 0.146 µM)	1.9 (≈ 2.31 µM)	3.9 (≈ 4.74 µM)	7.8 (≈ 9.48 µM)	0.06 (≈ 0.0729 µM)	0.9 (≈ 1.09 µM)	–	–	–	–	–	–
C[C@@H]1[C@H](O)[C@@H](C)/C=C/C=C/C=C/C=C/C=C/C=C/C=C/[C@H](O[C@@H]2O[C@H](C)[C@@H](O)[C@H](N)[C@@H]2O)C[C@@H]2O[C@](O)(C[C@@H](O)C[C@@H](O)[C@H](O)CC[C@@H](O)C[C@@H](O)CC(=O)O[C@H]1C)C[C@H](O)[C@H]2C(=O)O [AMPHOTERICIN B]	–	–	–	–	–	–	–	–	–	–	0.24 (≈ 0.26 µM)	0.48 (≈ 0.519 µM)	1.9 (≈ 2.06 µM)	–	–	–
O=C(Nc1ccc2oc(Cc3ccc(F)cc3)nc2c1)c1cc2ccccc2o1	125 (≈ 324 µM)	62.5 (≈ 162 µM)	62.5 (≈ 162 µM)	125 (≈ 324 µM)	125 (≈ 324 µM)	62.5 (≈ 162 µM)	125 (≈ 324 µM)	125 (≈ 324 µM)	125 (≈ 324 µM)	62.5 (≈ 162 µM)	62.5 (≈ 162 µM)	62.5 (≈ 162 µM)	250 (≈ 647 µM)	–	–	–
CCc1ccc(-c2nc3cc(NC(=O)c4cc5ccccc5o4)ccc3o2)cc1	125 (≈ 327 µM)	62.5 (≈ 163 µM)	62.5 (≈ 163 µM)	62.5 (≈ 163 µM)	500 (≈ 1310 µM)	62.5 (≈ 163 µM)	125 (≈ 327 µM)	125 (≈ 327 µM)	125 (≈ 327 µM)	62.5 (≈ 163 µM)	62.5 (≈ 163 µM)	62.5 (≈ 163 µM)	125 (≈ 327 µM)	–	–	–
CC1(C)S[C@@H]2[C@H](NC(=O)[C@H](N)c3ccccc3)C(=O)N2[C@H]1C(=O)O.O.O.O [AMPICILLIN TRIHYDRATE]	> 15.6	0.48	> 500	> 500	0.48	3.9	0.48	15.6	0.48	1.9	–	–	–	–	–	–
O=C(Nc1ccc2oc(Cc3ccc(Cl)cc3)nc2c1)c1cc2ccccc2o1	125 (≈ 310 µM)	62.5 (≈ 155 µM)	31.2 (≈ 77.6 µM)	125 (≈ 310 µM)	125 (≈ 310 µM)	62.5 (≈ 155 µM)	125 (≈ 310 µM)	125 (≈ 310 µM)	125 (≈ 310 µM)	125 (≈ 310 µM)	62.5 (≈ 155 µM)	62.5 (≈ 155 µM)	125 (≈ 310 µM)	–	–	–
O=C(Nc1ccc2oc(Cc3ccc(Br)cc3)nc2c1)c1cc2ccccc2o1	125 (≈ 279 µM)	62.5 (≈ 140 µM)	31.2 (≈ 69.9 µM)	15.6 (≈ 34.9 µM)	125 (≈ 279 µM)	62.5 (≈ 140 µM)	125 (≈ 279 µM)	62.5 (≈ 140 µM)	125 (≈ 279 µM)	62.5 (≈ 140 µM)	62.5 (≈ 140 µM)	62.5 (≈ 140 µM)	62.5 (≈ 140 µM)	–	–	–
CC(C)(C)c1ccc(-c2nc3cc(NC(=O)c4cc5ccccc5o4)ccc3o2)cc1	125 (≈ 305 µM)	62.5 (≈ 152 µM)	62.5 (≈ 152 µM)	125 (≈ 305 µM)	125 (≈ 305 µM)	62.5 (≈ 152 µM)	125 (≈ 305 µM)	125 (≈ 305 µM)	125 (≈ 305 µM)	62.5 (≈ 152 µM)	62.5 (≈ 152 µM)	62.5 (≈ 152 µM)	125 (≈ 305 µM)	–	–	–
O=C(Nc1ccc2oc(-c3ccc(F)cc3)nc2c1)c1cc2ccccc2o1	125 (≈ 336 µM)	62.5 (≈ 168 µM)	31.2 (≈ 83.9 µM)	62.5 (≈ 168 µM)	500 (≈ 1340 µM)	62.5 (≈ 168 µM)	125 (≈ 336 µM)	125 (≈ 336 µM)	125 (≈ 336 µM)	31.2 (≈ 83.9 µM)	62.5 (≈ 168 µM)	62.5 (≈ 168 µM)	125 (≈ 336 µM)	–	–	–
Cc1ccc(Cc2nc3cc(NC(=O)c4cc5ccccc5o4)ccc3o2)cc1	125 (≈ 327 µM)	62.5 (≈ 163 µM)	62.5 (≈ 163 µM)	125 (≈ 327 µM)	125 (≈ 327 µM)	62.5 (≈ 163 µM)	125 (≈ 327 µM)	125 (≈ 327 µM)	125 (≈ 327 µM)	62.5 (≈ 163 µM)	62.5 (≈ 163 µM)	62.5 (≈ 163 µM)	250 (≈ 654 µM)	–	–	–
GENTAMICIN	15.6	0.24	31.2	62.5	–	–	0.12	7.8	–	7.8	–	–	–	0.24	0.48	0.48
O=C(Nc1ccc2oc(-c3ccccc3Br)nc2c1)c1cc2ccccc2o1	125 (≈ 289 µM)	62.5 (≈ 144 µM)	62.5 (≈ 144 µM)	62.5 (≈ 144 µM)	500 (≈ 1150 µM)	62.5 (≈ 144 µM)	125 (≈ 289 µM)	125 (≈ 289 µM)	125 (≈ 289 µM)	31.2 (≈ 72.1 µM)	62.5 (≈ 144 µM)	62.5 (≈ 144 µM)	250 (≈ 577 µM)	–	–	–
O=C(Nc1ccc2oc(-c3ccccc3)nc2c1)c1cc2ccccc2o1	125 (≈ 353 µM)	62.5 (≈ 176 µM)	62.5 (≈ 176 µM)	62.5 (≈ 176 µM)	125 (≈ 353 µM)	62.5 (≈ 176 µM)	250 (≈ 705 µM)	125 (≈ 353 µM)	62.5 (≈ 176 µM)	62.5 (≈ 176 µM)	62.5 (≈ 176 µM)	62.5 (≈ 176 µM)	62.5 (≈ 176 µM)	–	–	–
CC1COc2c(N3CCN(C)CC3)c(F)cc3c(=O)c(C(=O)O)cn1c23 (stereo not given) [OFLOXACIN]	7.8 (≈ 21.6 µM)	0.12 (≈ 0.332 µM)	62.5 (≈ 173 µM)	62.5 (≈ 173 µM)	0.12 (≈ 0.332 µM)	–	3.9 (≈ 10.8 µM)	3.9 (≈ 10.8 µM)	0.12 (≈ 0.332 µM)	1.9 (≈ 5.26 µM)	–	–	–	–	–	–
OC(Cn1cncn1)(Cn1cncn1)c1ccc(F)cc1F [FLUCONAZOLE]	–	–	–	–	–	–	–	–	–	–	0.48 (≈ 1.57 µM)	1.9 (≈ 6.2 µM)	15.6 (≈ 51 µM)	–	–	–
O=C(Nc1ccc2oc(Cc3ccccc3)nc2c1)c1cc2ccccc2o1	62.5 (≈ 170 µM)	62.5 (≈ 170 µM)	31.2 (≈ 84.8 µM)	62.5 (≈ 170 µM)	125 (≈ 339 µM)	62.5 (≈ 170 µM)	125 (≈ 339 µM)	62.5 (≈ 170 µM)	125 (≈ 339 µM)	62.5 (≈ 170 µM)	31.2 (≈ 84.8 µM)	62.5 (≈ 170 µM)	31.2 (≈ 84.8 µM)	–	–	–
